Data as given in ChEMBL document CHEMBL3997808 (J Med Chem, 2017).
Values after ≈ are worked out from the molar mass of the structure shown.

Assays:
[1] = Half-life in rat at 1.1 mg/kg, iv; format: ADME, organism-based; details: in vivo
[2] = Fraction unbound in rat blood; format: ADME, tissue-based
[3] = Drug metabolism in cynomolgus monkey hepatocytes assessed as 5-benzyl-1H-1,2,4-triazole-3-carboxylic acid formation at 10 uM measured up to 4 hrs; format: ADME, cell-based, Macaca fascicularis, Hepatocyte
Summary of the method: (§1)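 Compound at 10 μM was incubated with hepatocyte suspensions at 1 million cells/mL. Incubation ran at 37°C under 5% CO2:95% O2 for up to 4 h.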

[4] = target: T1, Nuclear receptor subfamily 1 group I member 2 (Homo sapiens, UniProt O75469); assay: Activation of human PXR; format: ADME
T1 sequence (O75469 whole entry): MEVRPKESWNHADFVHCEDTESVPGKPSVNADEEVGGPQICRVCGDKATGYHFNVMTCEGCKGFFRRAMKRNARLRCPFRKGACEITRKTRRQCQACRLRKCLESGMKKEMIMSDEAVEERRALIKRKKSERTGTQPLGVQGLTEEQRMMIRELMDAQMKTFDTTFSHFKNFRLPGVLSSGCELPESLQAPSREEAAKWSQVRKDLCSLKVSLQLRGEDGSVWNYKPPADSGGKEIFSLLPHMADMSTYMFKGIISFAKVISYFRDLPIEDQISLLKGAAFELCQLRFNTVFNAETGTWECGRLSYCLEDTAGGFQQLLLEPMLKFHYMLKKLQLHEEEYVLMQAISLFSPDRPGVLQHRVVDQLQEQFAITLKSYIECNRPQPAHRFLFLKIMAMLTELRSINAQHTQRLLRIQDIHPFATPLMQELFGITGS

[5] = Stability in rat microsomes measured up to 45 mins; format: ADME, Microsome; details: 0.75 h
[6] = Drug metabolism in cynomolgus monkey hepatocytes assessed as (S)-5-benzyl-N-(4-oxo-2,3,4,5-tetrahydrobenzo[b][1,4]oxazepin-3-yl)-1H-1,2,4-triazole-3-carboxamide formation at 10 uM measured up to 4 hrs; format: ADME, cell-based, Macaca fascicularis, Hepatocyte; summary of the method: as §1
[7] = Solubility of the compound in FaSSIF; format: physicochemical
[8] = Stability in human microsomes measured up to 45 mins; format: ADME, Microsome; details: 0.75 h
[9] = Drug metabolism in cynomolgus monkey hepatocytes assessed as (S)-3-amino-5-methyl-2,3-dihydrobenzo[b][1,4]oxazepin-4(5H)-one formation at 10 uM measured up to 4 hrs; format: ADME, cell-based, Macaca fascicularis, Hepatocyte; summary of the method: as §1
[10] = Fraction unbound in dog blood; format: ADME, tissue-based, Canis lupus familiaris
[11] = tested on: Blood; assay: Drug uptake in Han Wistar rat blood at 2 mg/kg, iv administered as 4 hrs infusion; format: ADME, organism-based; details: in vivo
Summary of the method: (§2)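 Rats received a 4 h iv infusion, after which terminal tissue samples were collected. Parent drug concentrations were measured in each tissue and compared with blood levels.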

[12] = AUC in cynomolgus monkey at 1.9 mg/kg, po; format: ADME, organism-based, Macaca fascicularis; details: in vivo
[13] = target: Voltage-gated inwardly rectifying potassium channel KCNH2 (Homo sapiens, UniProt Q12809); assay: Inhibition of human ERG expressed in HEK293 cells; format: cell-based
Sequence of Voltage-gated inwardly rectifying potassium channel KCNH2 (Q12809 whole entry): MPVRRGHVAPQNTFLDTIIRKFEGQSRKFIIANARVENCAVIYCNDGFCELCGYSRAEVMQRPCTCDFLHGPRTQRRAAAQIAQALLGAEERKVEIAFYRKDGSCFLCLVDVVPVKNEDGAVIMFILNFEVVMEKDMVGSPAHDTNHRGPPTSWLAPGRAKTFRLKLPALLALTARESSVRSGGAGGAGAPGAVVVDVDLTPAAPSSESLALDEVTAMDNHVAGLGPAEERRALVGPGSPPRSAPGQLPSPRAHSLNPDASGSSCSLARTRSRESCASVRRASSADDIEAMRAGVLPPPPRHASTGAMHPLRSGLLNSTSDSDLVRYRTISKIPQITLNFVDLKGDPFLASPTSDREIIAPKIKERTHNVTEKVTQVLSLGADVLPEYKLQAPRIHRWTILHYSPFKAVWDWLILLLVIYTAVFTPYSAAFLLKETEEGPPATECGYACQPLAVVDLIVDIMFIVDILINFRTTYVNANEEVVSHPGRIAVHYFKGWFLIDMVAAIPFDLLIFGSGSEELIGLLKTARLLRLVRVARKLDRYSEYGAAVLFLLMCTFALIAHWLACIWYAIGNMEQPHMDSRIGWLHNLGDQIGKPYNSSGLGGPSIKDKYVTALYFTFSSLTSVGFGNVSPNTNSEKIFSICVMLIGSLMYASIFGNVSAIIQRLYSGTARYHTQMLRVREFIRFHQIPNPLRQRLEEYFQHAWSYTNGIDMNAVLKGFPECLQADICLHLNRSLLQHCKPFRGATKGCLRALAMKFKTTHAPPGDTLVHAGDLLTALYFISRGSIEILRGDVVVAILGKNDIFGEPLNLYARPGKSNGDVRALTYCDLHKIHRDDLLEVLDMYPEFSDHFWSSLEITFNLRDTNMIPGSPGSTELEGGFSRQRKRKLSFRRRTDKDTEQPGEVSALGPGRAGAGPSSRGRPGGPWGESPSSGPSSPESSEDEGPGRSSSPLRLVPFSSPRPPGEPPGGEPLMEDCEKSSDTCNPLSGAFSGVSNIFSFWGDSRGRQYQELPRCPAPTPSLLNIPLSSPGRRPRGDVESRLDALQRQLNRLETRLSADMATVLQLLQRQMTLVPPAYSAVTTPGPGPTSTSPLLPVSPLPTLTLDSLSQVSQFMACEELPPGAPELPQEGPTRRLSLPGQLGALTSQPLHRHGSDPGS

[14] = Cmax in rat at 2.1 mg/kg, po; format: ADME, organism-based; design: dose 2.1 mg/kg, route oral; details: in vivo
[15] = Inhibition of recombinant human cytochrome P450; format: ADME; details: recombinant enzyme
[16] = Drug metabolism in rat hepatocytes assessed as (S)-3-amino-5-methyl-2,3-dihydrobenzo[b][1,4]oxazepin-4(5H)-one formation at 10 uM measured up to 4 hrs; format: ADME, cell-based, Hepatocyte; summary of the method: as §1
[17] = Oral bioavailability in rat at 2.1 mg/kg; format: ADME, organism-based; details: in vivo
[18] = tested on: Heart; assay: Drug uptake in Han Wistar rat heart at 2 mg/kg, iv administered as 4 hrs infusion; format: ADME, organism-based; details: in vivo; summary of the method: as §2
[19] = tested on: Cynomolgus monkey; assay: Toxicity in cynomolgus monkey at 2 to 1000 mg/kg, po after 1 month; format: organism-based, Macaca fascicularis; details: in vivo, 730.5 h
[20] = Stability in dog microsomes measured up to 45 mins; format: ADME, Canis lupus familiaris, Microsome; details: 0.75 h
[21] = AUC (0 to infinity) in rat at 2 mg/kg, po; format: ADME, organism-based; design: dose 2 mg/kg, route oral, time infinity; details: in vivo
[22] = AUC in rat at 2.1 mg/kg, po; format: ADME, organism-based; details: in vivo
[23] = Drug metabolism in human hepatocytes assessed as 5-benzyl-1H-1,2,4-triazole-3-carboxylic acid formation at 10 uM measured up to 4 hrs; format: ADME, cell-based, Hepatocyte; summary of the method: as §1
[24] = Drug metabolism in cynomolgus monkey hepatocytes assessed as glucuronide metabolite M553 formation at 10 uM measured up to 4 hrs; format: ADME, cell-based, Macaca fascicularis, Hepatocyte; summary of the method: as §1
[25] = Oral bioavailability in cynomolgus monkey at 1.9 mg/kg; format: ADME, organism-based, Macaca fascicularis; details: in vivo
[26] = Drug metabolism in cynomolgus monkey hepatocytes assessed as 5-(hydroxy(phenyl)methyl)-N-((S)-5-methyl-4-oxo-2,3,4,5-tetrahydrobenzo[b][1,4]oxazepin-3-yl)-1H-1,2,4-triazole-3-carboxamide formation at 10 uM measured up to 4 hrs; format: ADME, cell-based, Macaca fascicularis, Hepatocyte; summary of the method: as §1
[27] = Drug metabolism in rat hepatocytes assessed as 5-benzyl-1H-1,2,4-triazole-3-carboxylic acid formation at 10 uM measured up to 4 hrs; format: ADME, cell-based, Hepatocyte; summary of the method: as §1
[28] = tested on: Rattus norvegicus; assay: Toxicity in rat at 2 to 1000 mg/kg, po after 1 month; format: organism-based; details: in vivo, 730.5 h

What does the source list for `CN1C(=O)[C@@H](NC(=O)c2nnc(Cc3ccccc3)[nH]2)COc2ccccc21` [GSK2982772]?
half-life [1]: 3.9 h; fraction unbound [2]: 0.042; Drug metabolism [3]: Metabolite_Detected; EC50 [4]: 13 µM; Stability [5]: Stable; Drug metabolism [6]: Metabolite_Detected; solubility [7]: 0.23 mg/mL (≈ 609 µM); Stability [8]: Stable; Drug metabolism [9]: Metabolite_Detected; fraction unbound [10]: 0.11; Drug uptake [11]: Active; AUC [12]: 2.9 µg·h/mL; IC50 [13]: 195 µM; Cmax [14]: 0.81 µg/mL; inhibition (INH) [15]: Not Active; Drug metabolism [16]: Metabolite_Detected; bioavailability [17]: 110%; Drug uptake [18]: Active; Activity [19]: Non-Toxic; Stability [20]: Stable; AUC(0-inf) [21]: 2.3 µg·h/mL; AUC [22]: 2.3 µg·h/mL; Drug metabolism [23]: Metabolite_Detected; Drug metabolism [24]: Metabolite_Detected; bioavailability [25]: 86%; Drug metabolism [26]: Metabolite_Detected; Drug metabolism [27]: Metabolite_Detected; Activity [28]: Non-Toxic
